Laboratory results taken from ChEMBL document CHEMBL3994580, “A novel class of α-glucosidase and HMG-CoA reductase inhibitors from Ganoderma leucocontextum and the anti-diabetic properties of ganomycin I in KK-Ay mice” (Eur J Med Chem, 2017).
The source made the active and inactive calls. No cut-off for these calls is given here.

Experiments:
[1] = biological target: T1, 3-hydroxy-3-methylglutaryl-coenzyme A reductase (Sus scrofa) (UniProt Q1W675); assay: (§1) Inhibition of HMG-CoA reductase in pig liver microsomes using HMG-CoA as substrate preincubated for 5 mins followed by NADPH addition measured after 15 mins by colorimetric method
T1 sequence (whole entry): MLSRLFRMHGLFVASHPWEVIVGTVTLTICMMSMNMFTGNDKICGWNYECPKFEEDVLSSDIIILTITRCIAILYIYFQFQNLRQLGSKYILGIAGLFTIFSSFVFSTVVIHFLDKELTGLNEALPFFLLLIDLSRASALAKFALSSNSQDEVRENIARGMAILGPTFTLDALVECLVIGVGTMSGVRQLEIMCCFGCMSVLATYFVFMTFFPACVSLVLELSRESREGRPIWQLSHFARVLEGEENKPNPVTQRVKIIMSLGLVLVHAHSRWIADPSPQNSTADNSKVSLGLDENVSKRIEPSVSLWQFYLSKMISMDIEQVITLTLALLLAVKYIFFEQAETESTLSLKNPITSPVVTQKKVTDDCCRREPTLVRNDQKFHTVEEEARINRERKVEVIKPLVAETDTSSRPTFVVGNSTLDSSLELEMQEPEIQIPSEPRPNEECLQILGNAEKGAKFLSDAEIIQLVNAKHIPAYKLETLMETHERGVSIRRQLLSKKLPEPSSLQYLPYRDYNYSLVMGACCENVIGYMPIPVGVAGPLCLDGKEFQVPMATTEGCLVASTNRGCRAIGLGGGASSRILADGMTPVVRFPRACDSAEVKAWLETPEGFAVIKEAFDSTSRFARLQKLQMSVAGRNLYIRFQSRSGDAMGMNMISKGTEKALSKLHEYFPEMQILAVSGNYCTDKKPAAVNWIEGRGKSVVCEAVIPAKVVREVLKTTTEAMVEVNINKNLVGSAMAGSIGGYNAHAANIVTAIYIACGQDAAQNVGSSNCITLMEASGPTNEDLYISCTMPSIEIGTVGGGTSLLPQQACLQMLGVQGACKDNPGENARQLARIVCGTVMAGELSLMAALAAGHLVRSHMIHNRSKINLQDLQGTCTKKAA
Outline: (§2)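 HMG-CoA reductase activity followed by absorbance at 340 nm. Blank had potassium phosphate buffer instead of enzyme, and control had buffer instead of compound. Percent inhibition calculated from blank-corrected OD.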

[2] = biological target: T2, 3-hydroxy-3-methylglutaryl-coenzyme A reductase (Sus scrofa, UniProt Q1W675); assay: as §1; outline: as §2
T2 sequence (Q1W675 whole entry): T1 sequence (whole entry)

[3] = Inhibition of alpha-glucosidase in rat small intestinal mucosa assessed as reduction in glucose production using p-nitrophenyl alpha-D-glucopyranoside as substrate measured after 40 mins by glucose oxidase assay
Outline: (§3)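 Rat small intestinal mucosa enzyme. Compound in DMSO mixed with substrate (maltose, sucrose or pNPG) and enzyme in 0.1 M phosphate buffer pH 6.9, incubated 40 min. Glucose released measured by glucose oxidase kit at 550 nm. Blank lacked enzyme, control lacked compound. Percent inhibition calculated from blank-corrected OD.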

[4] = Inhibition of maltase in rat small intestinal mucosa assessed as reduction in glucose production using maltose as substrate measured after 40 mins by glucose oxidase assay; outline: as §3
Saccharomyces cerevisiae = assay: Non-competitive inhibition of baker's yeast alpha-glucosidase using varying levels of p-nitrophenyl alpha-D-glucopyranoside as substrate preincubated for 10 mins followed by substrate addition measured for 15 mins by Lineweaver-Burk plot analysis
Outline: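 Kinetics with inhibitor at 0.3 to 1 μM against α-glucosidase. pNPG at 2, 4, 6 and 8 μM. Initial velocities measured with and without inhibitor, and inhibition type assigned from Michaelis-Menten and Lineweaver-Burk plots.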

Mus musculus [5] = assay: Antidiabetic activity in KK-Ay diabetic mouse model assessed as reduction in blood glucose level after 4 hrs fasting at 1 to 5 mg/kg/day administered via oral gavage once daily measured on day 3 post dose; type: functional, organism-based
Outline: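 KK-Ay mice on high-fat diet, gavaged once daily (1 or 5 mg/kg; rosiglitazone 10 mg/kg). Blood glucose monitored sequentially after 4 h fasting. Mean ± SEM, n = 8, compared with the KK-Ay model group.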

Mus musculus [6] = assay: Antidiabetic activity in KK-Ay diabetic mouse model assessed as reduction in HbA1C level at 1 to 5 mg/kg/day administered via oral gavage once daily for 21 days; type: functional, organism-based
Mus musculus [7] = assay: Toxicity in KK-Ay diabetic mouse model assessed as changes in body weight at 1 to 5 mg/kg/day administered via oral gavage once daily measured every 3 days during first two weeks of compound dosing; type: organism-based; conditions: in vivo, 72 h
Outline: (§4)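 In high-fat-fed KK-Ay mice gavaged once daily for 21 days, individual body weight and cage food consumption were recorded every 3 days. Mean ± SEM, n = 8.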

Mus musculus [8] = assay: Toxicity in KK-Ay diabetic mouse model assessed as decrease in body weight at 1 to 5 mg/kg/day administered via oral gavage once daily measured every 3 days post two weeks of compound treatment; type: organism-based; conditions: in vivo, 72 h; outline: as §4
Mus musculus [9] = assay: Hypolipidemic activity in KK-Ay diabetic mouse model assessed as reduction in serum NEFA level at 1 to 5 mg/kg/day administered via oral gavage once daily for 21 days; type: functional, organism-based
Outline: (§5)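 Male KK-Ay mice (8 weeks old) on high-fat diet with water ad libitum, dosed by gavage once daily for 21 days (1 or 5 mg/kg test; rosiglitazone 10 mg/kg); female C57BL/6J mice as normal controls. Blood collected at study end. Serum lipids, insulin and glucose measured per cited method. ISI calculated from fasting blood glucose and fasting insulin. Mean ± SEM, n = 7-8.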

Mus musculus [10] = assay: Hypolipidemic activity in KK-Ay diabetic mouse model assessed as reduction in serum total cholesterol level at 1 to 5 mg/kg/day administered via oral gavage once daily for 21 days; type: functional, organism-based; outline: as §5
Mus musculus [11] = assay: Decrease in hepatocyte hypertrophy in KK-Ay diabetic mouse model at 5 mg/kg/day administered via oral gavage once daily for 21 days by haematoxylin and eosin staining based microscopic or morphometric method; type: functional, organism-based
Outline: (§6)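 At study end, liver and abdominal white adipose tissue were fixed in 10% formaldehyde PBS (pH 7.4), paraffin-embedded, sectioned and stained with haematoxylin/eosin. Sections were assessed by microscopy or morphometry at 20×.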

Mus musculus [12] = assay: Decrease in size of adipocytes in abdominal white adipose tissue in KK-Ay diabetic mouse model at 5 mg/kg/day administered via oral gavage once daily for 21 days by haematoxylin and eosin staining based microscopic or morphometric method; type: functional, organism-based; outline: as §6
Mus musculus [13] = assay: Acute toxicity in mouse assessed as coma up to 3 g/kg, po up to 14 days; conditions: in vivo, 336 h
Mus musculus [14] = assay: Acute toxicity in mouse assessed as effect on sleep up to 3 g/kg, po up to 14 days; conditions: in vivo, 336 h
Mus musculus [15] = assay: Acute toxicity in mouse assessed as effect on behavior up to 3 g/kg, po up to 14 days; conditions: in vivo, 336 h
Mus musculus [16] = assay: Acute toxicity in mouse assessed as changes in nature of stool up to 3 g/kg, po up to 14 days; conditions: in vivo, 336 h
Mus musculus [17] = assay: Acute toxicity in mouse assessed as changes in nature of urine up to 3 g/kg, po up to 14 days; conditions: in vivo, 336 h
Mus musculus [18] = assay: Acute toxicity in mouse assessed as effect on physical activity up to 3 g/kg, po up to 14 days; conditions: in vivo, 336 h

## CC(C)=CCC/C(C)=C/CCC1=C[C@H](c2cc(O)ccc2O)OC1=O
[1]
  inhibition: Dose-dependent effect
[2]
  IC50: 12.3 µM
[3]
  IC50: 0.4 µM
[4]
  IC50: 3.6 µM
Saccharomyces cerevisiae
  inhibition: Active
Mus musculus [5]
  Activity: Active
Mus musculus [6]
  Activity: Active
Mus musculus [7]
  Activity: Non-Toxic
Mus musculus [8]
  Activity: Toxic
Mus musculus [9]
  Activity: Active
Mus musculus [10]
  Activity: Active
Mus musculus [11]
  Activity: Active
Mus musculus [12]
  Activity: Active
Mus musculus [13]
  Activity: Non-Toxic
Mus musculus [14]
  Activity: Non-Toxic
Mus musculus [15]
  Activity: Non-Toxic
Mus musculus [16]
  Activity: Non-Toxic
Mus musculus [17]
  Activity: Non-Toxic
Mus musculus [18]
  Activity: Non-Toxic
